Non-standard residues stand in square brackets, D forms with d. Residues, ends and D or L forms follow the SMILES beside them. *: point of attachment. X1 = OC[C@H]1O[C@@H](O[C@H]2[C@H](O)[C@@H](O)[C@H](*)O[C@@H]2CO)[C@H](O)[C@@H](O)[C@@H]1O; Aib = CC(C)(N)C(=O)O; GABA = NCCCC(=O)O
Columns and labels:
[1] = target: Delta-type opioid receptor (Homo sapiens, UniProt P41143); experiment: Displacement of [3H]-naltrindole from human delta opioid receptor expressed in CHO cells after 3 hrs by scintillation counting analysis; type: cell-based
Sequence of Delta-type opioid receptor (P41143 whole entry): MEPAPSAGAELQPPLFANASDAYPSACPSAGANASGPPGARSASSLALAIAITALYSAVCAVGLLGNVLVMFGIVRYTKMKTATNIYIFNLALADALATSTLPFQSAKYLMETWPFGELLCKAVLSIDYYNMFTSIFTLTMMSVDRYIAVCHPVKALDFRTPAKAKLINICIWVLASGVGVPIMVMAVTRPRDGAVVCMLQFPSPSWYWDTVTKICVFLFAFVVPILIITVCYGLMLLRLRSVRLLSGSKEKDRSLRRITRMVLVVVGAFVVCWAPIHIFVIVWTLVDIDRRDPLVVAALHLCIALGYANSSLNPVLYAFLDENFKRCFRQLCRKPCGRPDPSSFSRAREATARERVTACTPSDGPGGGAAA
Summary of the method: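 Binding used CHO-cell membranes bearing human δ receptor and 0.2 nM (final) [3H]naltrindole, incubated 3 h at 25 °C in 50 mM Tris-HCl pH 7.5. Nonspecific binding was defined with 100 μM naloxone. Samples were glass-fiber filtered, washed with cold buffer and scintillation counted. IC50 came from a log-probit least-squares fit and was converted to Ki as IC50/(1+S).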

[2] = target: Kappa-type opioid receptor (Homo sapiens, UniProt P41145); experiment: Displacement of [3H]-U69593 from human kappa opioid receptor expressed in CHO cells after 60 mins by scintillation counting analysis; type: cell-based
Sequence of Kappa-type opioid receptor (P41145 whole entry): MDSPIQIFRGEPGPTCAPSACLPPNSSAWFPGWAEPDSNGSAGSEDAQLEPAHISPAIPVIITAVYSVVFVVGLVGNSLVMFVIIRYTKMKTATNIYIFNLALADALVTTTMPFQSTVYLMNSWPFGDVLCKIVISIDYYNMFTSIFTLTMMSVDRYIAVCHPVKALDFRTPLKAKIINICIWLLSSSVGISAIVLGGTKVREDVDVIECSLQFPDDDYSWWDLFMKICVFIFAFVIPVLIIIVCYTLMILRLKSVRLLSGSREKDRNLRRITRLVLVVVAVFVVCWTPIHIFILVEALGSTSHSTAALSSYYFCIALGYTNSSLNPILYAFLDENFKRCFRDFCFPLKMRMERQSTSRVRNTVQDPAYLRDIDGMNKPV
Summary of the method: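 Human κ receptor stably expressed in CHO cells was used as a membrane prep. It was incubated with 1 nM (final) [3H]U69,593 for 60 min at 25 °C in 50 mM Tris-HCl pH 7.5, with 10 μM naloxone defining nonspecific binding. Samples were filtered through glass-fiber filters presoaked ≥30 min in 0.1% polyethylenimine, washed cold and scintillation counted. Ki was derived from a log-probit IC50 via IC50/(1+S).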

[3] = test system: Mus musculus; experiment: Antinociceptive activity in icv dosed ICR mouse by 55 degC warm water tail-flick test; type: functional
[4] = test system: Mus musculus; experiment: Antinociceptive activity in iv dosed ICR mouse by 55 degC warm water tail-flick test; type: functional
[5] = target: Mu-type opioid receptor (Homo sapiens, UniProt P35372); experiment: Displacement of [3H]-DAMGO from human mu opioid receptor expressed in CHO cells after 60 mins by scintillation counting analysis; type: cell-based
Sequence of Mu-type opioid receptor (P35372 whole entry): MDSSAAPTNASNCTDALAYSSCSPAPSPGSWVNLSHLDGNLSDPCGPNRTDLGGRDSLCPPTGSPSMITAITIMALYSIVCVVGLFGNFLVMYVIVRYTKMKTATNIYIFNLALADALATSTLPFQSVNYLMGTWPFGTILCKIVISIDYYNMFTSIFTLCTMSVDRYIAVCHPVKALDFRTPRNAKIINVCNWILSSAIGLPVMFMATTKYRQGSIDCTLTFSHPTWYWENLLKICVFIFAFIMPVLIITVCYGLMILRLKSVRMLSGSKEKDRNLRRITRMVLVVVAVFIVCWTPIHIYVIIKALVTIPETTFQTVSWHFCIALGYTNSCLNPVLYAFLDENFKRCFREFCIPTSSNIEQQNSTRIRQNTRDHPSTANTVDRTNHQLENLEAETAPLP
Summary of the method: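 Membranes from CHO cells stably expressing human μ receptor were incubated with 0.25 nM (final) [3H]DAMGO in 50 mM Tris-HCl pH 7.5 for 60 min at 25 °C. Bound radioligand was separated by glass-fiber filtration with cold buffer washes and counted by scintillation. IC50 came from a least-squares log-probit fit, and Ki from IC50/(1+S).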

[6] = test system: Mus musculus; experiment: Antinociceptive activity in iv dosed CD-1 mouse assessed as time duration of activity by 55 degC warm water tail-flick test; type: functional
Summary of the method: (§1)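 Male CD-1 mice (27−30 g), 8−10 per group. Compound in 0.9% saline, injected into the tail vein at 0.1 mL/10 g after the vein was dilated in 40 °C water. Tail immersion in 55 °C water, with baseline latency first and 5 s non-responders excluded. Tested at intervals post-dose. %Antinociception = 100(test − control latency)/(10 − control latency). A50 values obtained.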

[7] = test system: Mus musculus; experiment: Antinociceptive activity in iv dosed CD-1 mouse by 55 degC warm water tail-flick test; type: functional; summary of the method: as §1
[8] = test system: Mus musculus; experiment: Antinociceptive activity in icv dosed CD-1 mouse by 55 degC warm water tail-flick test; type: functional
Summary of the method: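 Male CD-1 mice (27−30 g), 8−10 per group. Compound in distilled water, given icv under light ether anaesthesia, 2 mm caudal and 2 mm lateral from bregma. 55 °C warm-water tail-flick: baseline latency taken first, and mice not responding within 5 s excluded. Retested at various times after dosing. %Antinociception = 100(test − control latency)/(10 − control latency). A50 doses derived.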

`CC(C)C[C@H](NC(=O)[C@H](Cc1ccccc1)NC(=O)CNC(=O)[C@@H](NC(=O)[C@@H](N)Cc1ccc(O)cc1)[C@@H](C)O)C(=O)N[C@@H](CO[C@@H]1O[C@H](CO)[C@@H](O[C@@H]2O[C@H](CO)[C@@H](O)[C@H](O)[C@H]2O)[C@H](O)[C@H]1O)C(N)=O` (H-YTGFLS(X1)-NH2) was tested, and the Ki [1] was 9.2 nM, the Ki [2] was 42 nM and the A50 [3] was 0.018 nmol. The A50 [4] was 4.07 µmol/kg and the Ki [5] was 5 nM.
With `CC(C)C[C@H](NC(=O)[C@H](CO[C@@H]1O[C@H](CO)[C@@H](O[C@@H]2O[C@H](CO)[C@@H](O)[C@H](O)[C@H]2O)[C@H](O)[C@H]1O)NC(=O)[C@H](CCCCN)NC(=O)[C@H](CC(C)C)NC(=O)[C@H](C)NC(=O)[C@H](CCCCN)NC(=O)[C@H](CCC(=O)O)NC(=O)C(C)(C)NC(=O)[C@H](CC(C)C)NC(=O)[C@H](CC(N)=O)NC(=O)CCCNC(=O)[C@H](CC(C)C)NC(=O)[C@H](Cc1ccccc1)NC(=O)CNC(=O)[C@@H](NC(=O)[C@@H](N)Cc1ccc(O)cc1)[C@@H](C)O)C(N)=O` (H-YTGFL[GABA]NL[Aib]EKALKS(X1)L-NH2) the Ki [1] was 17 nM, the Time [6] was 180 min and the Ki [2] was 52 nM. For the same compound, the A50 [7] was 1.13 µmol/kg, the A50 [8] was 0.165 nmol and the Ki [5] was 13 nM.

Reference: ChEMBL document CHEMBL3596173, “Structural Requirements for CNS Active Opioid Glycopeptides” (J Med Chem, 2015)
